# Compounds with a hit are over-represented: about 3.4% of the library has one in this group of screens.
# E-sel inducer – E-selectin induction on HUVECs. P16581. activation, % at 7.58 µM. 260,000 tested, 0.37% active. AID 686992. HUVEC E-selectin immunofluorescence imaging; normalized: neutral wells 0, TNF-alpha wells 100;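 active = mean E-selectin-positive cell signal at least 10% of the positive control, reached in at least 60% of replicates, without over 20% cell loss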
# Target sequence (P16581 whole entry, looked up): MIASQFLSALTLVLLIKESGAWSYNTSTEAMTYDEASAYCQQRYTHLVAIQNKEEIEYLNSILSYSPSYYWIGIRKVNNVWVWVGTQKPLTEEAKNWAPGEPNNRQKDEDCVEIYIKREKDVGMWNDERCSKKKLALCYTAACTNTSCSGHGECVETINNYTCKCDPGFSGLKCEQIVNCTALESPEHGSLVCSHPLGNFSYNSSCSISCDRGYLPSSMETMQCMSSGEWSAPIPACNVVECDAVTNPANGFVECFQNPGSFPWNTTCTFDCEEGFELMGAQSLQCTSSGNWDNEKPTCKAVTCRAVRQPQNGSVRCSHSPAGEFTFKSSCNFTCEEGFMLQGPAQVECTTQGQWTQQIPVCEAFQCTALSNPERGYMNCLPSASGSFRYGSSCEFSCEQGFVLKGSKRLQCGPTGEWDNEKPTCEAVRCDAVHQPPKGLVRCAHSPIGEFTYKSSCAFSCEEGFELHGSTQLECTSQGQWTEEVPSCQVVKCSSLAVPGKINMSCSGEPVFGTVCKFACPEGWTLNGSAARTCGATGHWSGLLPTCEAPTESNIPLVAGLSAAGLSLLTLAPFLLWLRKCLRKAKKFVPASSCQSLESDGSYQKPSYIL
#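 Material: HUVEC primary endothelial cells; Amount: 3,000 cells per well; Dosing: single concentration; Medium: EGM-2 growth medium on 0.1% gelatin-coated wells; Read-out basis: percent E-selectin-positive cells; Signal: immunofluorescence imaging; Control set: TNF-alpha, DMSO.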
# MLL AF4-AF9 inh – MLL-AF4/AF9 protein interaction inhibition. AlphaScreen, biotin-AF4 peptide binding to FLAG-AF9. 350,000 tested, 0.47% active. AID 651704. inhibition, % at 10 µM;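 active = every replicate reaching a set inhibition limit, whatever the replicate mean, cut at about 25% in these data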;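 note: 0% = plate neutral control median and 100% = total signal loss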
# SIRT5 inh – blocks human SIRT5 desuccinylation of peptide. 330,000 tested, 1.1% active. inhibition, % at 15 µM. Q9NXA8. Purified SirT5, succinyl-peptide AMC, trypsin-coupled fluorescence; in the data active = inhibition above about 15%
# rRNA inh HTS – inhibits bacterial ribosomal RNA function over humanized ribosomes; E. coli WT GFP vs humanized-ribosome RFP mutants, fluorescence, 24 h; hits give low values; DMSO median 0, no signal -100; GFP signal change (wild-type ribosome), % (no concentration beside the values); 350,000 tested, 1.6% active; AID 720706;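 active = significant combined selectivity score with lowered wild-type GFP, culture density cut under 30%, mutant RFP and density less affected; inactive = any of these conditions unmet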
# ERAP1 HTS inh – ERAP1 (human) enzyme inhibition. recombinant ERAP1, Leu-AMC fluorescence, 60 min. Q9NZ08. 340,000 tested, 0.15% active. inhibition, % at 10.7 µM;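 active = mean replicate inhibition of at least 30%, or all replicates individually reaching that 30% level; inactive = mean below 30% and not every replicate reaching it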;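 note: 0% = neutral control wells and 100% = L-leucinethiol positive control wells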
# S100A4 MyoIIA – blocks human S100A4 binding to myosin IIA peptide; P26447; S100A4/TAMRA-MyoIIA peptide fluorescence polarization; inhibition, % at 10.7 µM; 360,000 tested, 0.14% active; AID 652163;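 active = mean inhibition of at least 70% across replicates, with every replicate also reaching that level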
#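 Test system – S100A4 monomer (human) · Compound – single-point compound testing · Schedule – 5 min incubation before reading · Probe or stimulus – TAMRA-labelled myosin IIA heavy-chain peptide probe, 5 nM · Benchmarks – neutral control DMSO, positive control TFP · Medium – Calcium-containing HEPES buffer, pH 7.2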
# * marks the source's active call; other numbers are inactive results; x = no result shown.
SMILES,E-sel inducer,MLL AF4-AF9 inh,SIRT5 inh,rRNA inh HTS,ERAP1 HTS inh,S100A4 MyoIIA
CCOc1ccc(C(=O)/C=C/c2cc(OC)c(OC)c(OC)c2)cc1,-4,9,-2,-20*,3,-5
C[C@@H]1CN([C@H](C)CO)S(=O)(=O)c2ccc(C#Cc3ccncc3)cc2O[C@H]1CN(C)S(=O)(=O)c1ccccc1,x,4,5,x,0,-42
CC(C)NC(=S)N/N=C/c1ccccc1[N+](=O)[O-],0,-2,-6,12,7,5
C[C@H]1CN([C@@H](C)CO)C(=O)c2cc(NC(=O)Nc3ccc4c(c3)OCO4)ccc2O[C@H]1CN(C)C(=O)Nc1ccc2c(c1)OCO2,0,5,16*,-4,0,-15
CCCNC(=O)N[C@@H]1CC[C@@H](CCNS(=O)(=O)c2cccc(F)c2)O[C@H]1CO,1,1,-5,1,2,-7
CN1C(=O)c2cc(NC(=O)Nc3ccccc3)ccc2OC[C@H]2O[C@@H](CC(=O)O)CC[C@@H]21,0,0,x,2,x,x
Clc1nccc(N2CCN(c3ccccc3Cl)CC2)n1,x,0,18*,-25*,x,-1
CN(Cc1c(F)cccc1Cl)C(=O)c1ccc(NS(=O)(=O)c2ccc3[nH]c(=O)[nH]c3c2)cc1,3,4,0,-22*,3,-2
CCN1C(=O)S/C(=C/c2ccc(Sc3nc4ccccc4[nH]3)o2)C1=O,-2,4,3,-23*,3,16
CC(C)(C)NC(=O)NC(=O)C[n+]1ccc(Cc2ccc([N+](=O)[O-])cc2)cc1,0,2,2,-14*,-3,4
O=C(C1CCCC1)N1CCCCN2[C@H](CO)[C@@H](c3ccc(C#CC4(O)CCCC4)cc3)[C@H]2C1,x,0,5,x,4,126*
Cn1nc(C(C)(C)C)c([N+](=O)[O-])c1C(=O)Nc1ccc(Br)cc1,4,3,2,-26*,x,0
Cc1n[nH]c(C)c1Sc1ccccc1[N+](=O)[O-],5,2,-1,-34*,-3,-1
O=C(C1CCCC1)N1CC2(C1)[C@@H](c1ccccc1)[C@@H](CO)N2C(=O)NC1CCCC1,0,-1,-1,1,1,25
c1coc(-c2cnc3ccccc3n2)c1,x,-1,x,15,5,11
N/C(=N\OC(=O)c1ccccc1)c1cccnc1,x,-3,1,4,-2,24
CO[C@H]1CN(C)C(=O)c2ccc(NS(=O)(=O)c3ccccc3F)cc2OC[C@@H](C)NC[C@H]1C,0,-3,-3,0,-4,2
CNc1snc(C)c1C(=O)OC(C)C(=O)Nc1cccc(OC)c1 (centres undefined),0,-1,-3,x,0,3
CN[C@@H](C)C(=O)NC[C@H]1O[C@@H](n2cnc3c(=O)[nH]c(N)nc32)[C@H](O)[C@@H]1O,x,-3,-1,x,-2,-2
CCCC#Cc1cnc2c(c1)C(=O)N([C@@H](C)CO)C[C@H](C)[C@@H](CN(C)C(=O)Nc1ccccc1OC)O2,0,1,0,2,7,-9
CCC(O)(CC)C(=O)N/N=C/c1cc(Br)cc(Br)c1O,x,-2,3,-21*,-7,-3
O=C(NCc1nnc(SCc2ccccc2)n1-c1ccccc1)C12CC3CC(CC(C3)C1)C2,0,-72,1,-31*,4,-3
COC(=O)c1c(NC(=O)c2ccccc2)sc(C(N)=O)c1C,8,1,-2,4,-2,-15
COc1ccccc1NC(=O)N[C@@H]1CC[C@H](CCNS(=O)(=O)c2ccc(C)cc2)O[C@@H]1CO,-1,-1,0,2,1,16
CCN(CC)c1ccc(S(=O)(=O)N2CCOCC2)cc1NC(=O)CNCc1ccccc1,x,-1,-2,-18,-4,3
